Laboratory results from ChEMBL document CHEMBL3600321, “Synthesis and antifungal evaluation of head-to-head and head-to-tail bisamidine compounds” (Bioorg Med Chem, 2015).
≈ marks a conversion by molar mass, not a printed value. Calls of active or inactive are those of the source. The rule behind the calls is not given here.

How the values were obtained:
[1] = Metabolic stability in liver microsomes (unknown origin); type: ADME
Candida parapsilosis = assay: Antifungal activity against Candida parapsilosis ATCC 90018 WTBF-88 by microbroth dilution method; type: functional; conditions: Lodderomyces parapsilosis
Procedure, shortened: (§1)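 CLSI microbroth dilution in RPMI 1640 with L-glutamine. MIC values are geometric means of three independent assays.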

Nakaseomyces glabratus = assay: Antifungal activity against Candida glabrata ATCC 90030 WTBF-86 by microbroth dilution method; type: functional; procedure, shortened: as §1
Candida albicans [2] = assay: Antifungal activity against Candida albicans WTBF-50 by microbroth dilution method; type: functional; procedure, shortened: as §1
Candida albicans [3] = assay: Binding affinity to DNA in Candida albicans WTBF-50 at 4 x MIC after 30 mins by Syto9 dye-based fluorescence microscope with GFP filter analysis
Procedure, shortened: (§2)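 An exponential C. albicans culture was treated for 30 min with bisamidine at 4× MIC or with 33 μM Syto9. Fluorescence microscopy used the DAPI channel for the bisamidine and the GFP channel for Syto9, at 400× magnification.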

Pichia kudriavzevii = assay: Antifungal activity against Candida krusei WTBF-51 by microbroth dilution method; type: functional
Candida albicans [4] = assay: Binding affinity to DNA in Candida albicans WTBF-50 at 4 x MIC after 30 mins by Syto9 dye-based fluorescence microscope with DAPI filter analysis; procedure, shortened: as §2
Cryptococcus neoformans = assay: Antifungal activity against Cryptococcus neoformans Cn18 (Serotype C) WTBF-106 by microbroth dilution method; type: functional
Procedure, shortened: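 Microbroth dilution per the CLSI protocol, run in Sabouraud Dextrose Broth in place of RPMI. MIC values are geometric means of three independent assays.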

HeLa = assay: Cytotoxicity against human HeLa cells assessed as cell viability after 72 hrs by MTS assay; type: cell-based
Candida albicans [5] = assay: Fungicidal activity against Candida albicans WTBF-50 assessed as log10 reduction in CFU/ml at 1 x MIC measured within 4 hrs; type: functional
Procedure, shortened: (§3)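 C. albicans was grown in RPMI at 37 °C to OD600 of about 1. […] Samples taken at intervals were serially diluted and plated on Sabouraud agar, and cfu/ml was counted.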

Candida albicans [6] = assay: Fungicidal activity against Candida albicans WTBF-50 assessed as log10 reduction in CFU/ml at 4 x MIC measured within 4 hrs; type: functional; procedure, shortened: as §3
Candida albicans [7] = assay: Ratio of IC50 for inhibition of RNA biosynthesis in Candida albicans WTBF-50 by [3H]-uridine incorporation assay to IC50 for inhibition of DNA and RNA biosynthesis in Candida albicans WTBF-50 by [3H]-adenine incorporation assay; type: functional
Procedure, shortened: (§4)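 The ratio was formed from IC50 values of the 3H-precursor incorporation assay: C. albicans at OD600 of about 1 in RPMI, serial compound dilutions, 10 μCi/ml final label, 90 min at 37 °C. TCA precipitate was scintillation-counted, triplicates were run, and IC50 came from a four-parameter fit.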

Candida albicans [8] = assay: Fungicidal activity against Candida albicans WTBF-50 assessed as inhibition of lipid biosynthesis after 90 mins by [3H]-acetate incorporation assay; type: functional, organism-based
Procedure, shortened: (§5)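 C. albicans was grown in RPMI at 37 °C to OD600 of about 1, then mixed with 2-fold serial dilutions of compound and one 3H precursor at 10 μCi/ml final. Incubation ran 90 min at 37 °C, about one doubling. TCA precipitate was filter-collected and scintillation-counted. Each concentration was tested in triplicate. Incorporation relative to untreated control was fitted with a four-parameter curve to give the IC50.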

Candida albicans [9] = assay: Fungicidal activity against Candida albicans WTBF-50 assessed as inhibition of cell wall biosynthesis after 90 mins by [3H]-glucosamine incorporation assay; type: functional, organism-based; procedure, shortened: as §5
Candida albicans [10] = assay: Fungicidal activity against Candida albicans WTBF-50 assessed as decrease in number of viable cells measured within 4 to 24 hrs; type: functional, organism-based; procedure, shortened: as §3
Candida albicans [11] = assay: Ratio of IC50 for inhibition of cell wall biosynthesis in Candida albicans WTBF-50 by [3H]-glucosamine incorporation assay to IC50 for inhibition of DNA and RNA biosynthesis in Candida albicans WTBF-50 by [3H]-adenine incorporation assay; type: functional; procedure, shortened: as §4
Candida albicans [12] = assay: Fungicidal activity against Candida albicans WTBF-50 assessed as inhibition of DNA and RNA biosynthesis after 90 mins by [3H]-adenine incorporation assay; type: functional, organism-based; procedure, shortened: as §5
Candida albicans [13] = assay: Fungicidal activity against Candida albicans WTBF-50 assessed as inhibition of protein biosynthesis after 90 mins by [3H]-leucine incorporation assay; type: functional, organism-based; procedure, shortened: as §5
Candida albicans [14] = assay: Fungicidal activity against Candida albicans WTBF-50 assessed as inhibition of RNA biosynthesis after 90 mins by [3H]-uridine incorporation assay; type: functional, organism-based; procedure, shortened: as §5
Candida albicans [15] = assay: Fungicidal activity against Candida albicans WTBF-50 assessed as decrease in number of viable cells at 4 x MIC measured within 4 to 24 hrs; type: functional, organism-based; procedure, shortened: as §3
Candida albicans [16] = assay: Fungicidal activity against Candida albicans WTBF-50 assessed as log10 reduction in CFU/ml at 2 x MIC measured within 24 hrs; type: functional; procedure, shortened: as §3
Candida albicans [17] = assay: Fungicidal activity against Candida albicans WTBF-50 assessed as log10 reduction in CFU/ml at 1 x MIC measured within 24 hrs; type: functional; procedure, shortened: as §3

| Stability [1] | MIC (Candida parapsilosis) [µg/mL] | MIC (Nakaseomyces glabratus) [µg/mL] | MIC (Candida albicans [2]) [µg/mL] | MIC (Pichia kudriavzevii) [µg/mL] | MIC (Cryptococcus neoformans) [µg/mL] | SMILES | CC50 (HeLa) [µg/mL] | also measured |
| --- | --- | --- | --- | --- | --- | --- | --- | --- |
| – | 0.31 (≈ 0.335 µM) | 0.25 (≈ 0.271 µM) | – | – | 32 (≈ 34.6 µM) | C[C@@H]1[C@H](O)[C@@H](C)/C=C/C=C/C=C/C=C/C=C/C=C/C=C/[C@H](O[C@@H]2O[C@H](C)[C@@H](O)[C@H](N)[C@@H]2O)C[C@@H]2O[C@](O)(C[C@@H](O)C[C@@H](O)[C@H](O)CC[C@@H](O)C[C@@H](O)CC(=O)O[C@H]1C)C[C@H](O)[C@H]2C(=O)O [AMPHOTERICIN B] | – | IC50 (Candida albicans [8]): 0.036 µg/mL (≈ 0.039 µM); IC50 (Candida albicans [9]): 0.043 µg/mL (≈ 0.0465 µM); Activity (Candida albicans [15]): Active; IC50 (Candida albicans [12]): 0.038 µg/mL (≈ 0.0411 µM); IC50 (Candida albicans [13]): 0.052 µg/mL (≈ 0.0563 µM); IC50 (Candida albicans [14]): 0.014 µg/mL (≈ 0.0152 µM) |
| – | 12.5 (≈ 36.7 µM) | 3.13 (≈ 9.19 µM) | 25 (≈ 73.4 µM) | 19.8 (≈ 58.2 µM) | ≥ 100 | N=C(N)c1ccc(OCCCCCOc2ccc(C(=N)N)cc2)cc1 [PENTAMIDINE] | – | IC50 (Candida albicans [8]): > 25 µg/mL; IC50 (Candida albicans [9]): > 25 µg/mL; IC50 (Candida albicans [12]): 0.19 µg/mL (≈ 0.558 µM); IC50 (Candida albicans [13]): > 25 µg/mL; IC50 (Candida albicans [14]): 12.2 µg/mL (≈ 35.8 µM) |
| Stable | 2 | 1 | 1.26 | 8 | 3.13 | Cl.OCC1(CO)CN=C(c2ccc3cc(-c4ccc(-c5cc6ccc(C7=NCC(CO)(CO)CN7)cc6[nH]5)cc4)[nH]c3c2)NC1 | 32.4 | – |
| Stable | 2.52 | 1.59 | 8 | 8 | 3.94 | CC(=O)O.c1cn2cc(-c3ccc(-c4ccc5cc(C6=NCCCN6)oc5c4)cc3)nc2cc1C1=NCCCN1 | 32.5 | – |
| Stable | ≥ 32 | 1 (≈ 2.21 µM) | ≥ 32 | ≥ 32 | 1.59 (≈ 3.51 µM) | c1cc2cc(CCCCc3cc4ccc(C5=NCCCN5)cc4[nH]3)[nH]c2cc1C1=NCCCN1 | 14.7 (≈ 32.5 µM) | – |
| Stable | 2 | 0.31 | 2 | 8 | 2 | CC(=O)O.c1cc2nc(-c3ccc(-c4ccc5cc(C6=NCCCN6)oc5c4)cc3)cn2cc1C1=NCCCN1 | 25.5 | – |
| Stable | 0.16 | 0.06 | 0.25 | 0.25 | 0.98 | CC(=O)O.c1cc2cc(-c3ccc(-c4c[nH]c5cc(C6=NCCCN6)ccc45)cc3)[nH]c2cc1C1=NCCCN1 | 2.4 | Activity (Candida albicans [6]): >3 log10CFU/ml; Ratio IC50 (Candida albicans [7]): 30; Activity (Candida albicans [16]): 4 log10CFU/ml; IC50 (Candida albicans [8]): ≥ 2 µg/mL; IC50 (Candida albicans [9]): 0.87 µg/mL; Activity (Candida albicans [10]): Dose-dependent effect; Ratio IC50 (Candida albicans [11]): 43.5; IC50 (Candida albicans [12]): 0.02 µg/mL; IC50 (Candida albicans [13]): 0.86 µg/mL; Activity (Candida albicans [17]): 1 log10CFU/ml; IC50 (Candida albicans [14]): 0.56 µg/mL |
| Stable | 0.13 | 0.06 | 0.25 | 0.5 | 0.13 | CC(=O)O.c1cc2cc(-c3ccc(-c4ccc5cc(C6=NCCCN6)oc5c4)cc3)[nH]c2cc1C1=NCCCN1 | 1.5 | Activity (Candida albicans [6]): >3 log10CFU/ml; Activity (Candida albicans [10]): Dose-dependent effect |
| Stable | 1 (≈ 2 µM) | 1.26 (≈ 2.52 µM) | 1.59 (≈ 3.18 µM) | 4 (≈ 7.99 µM) | 1.97 (≈ 3.93 µM) | CN1CCCN=C1c1ccc2cc(-c3ccc(-c4cc5ccc(C6=NCCCN6C)cc5[nH]4)cc3)[nH]c2c1 | 4.7 (≈ 9.39 µM) | – |
| Stable | 2 | 2.52 | 4 | 25.4 | 1 | CC(=O)O.c1cc2cc(-c3ccc4cc(C5=NCCCN5)[nH]c4c3)oc2cc1C1=NCCCN1 | 40.5 | – |

| SMILES | Stability [1] | MIC (Candida parapsilosis) [µg/mL] | MIC (Nakaseomyces glabratus) [µg/mL] | MIC (Candida albicans [2]) [µg/mL] | MIC (Pichia kudriavzevii) [µg/mL] | MIC (Cryptococcus neoformans) [µg/mL] | CC50 (HeLa) [µg/mL] | also measured |
| --- | --- | --- | --- | --- | --- | --- | --- | --- |
| O=C(O)C(F)(F)F.c1cc2cc(-c3ccc(-c4cc5ccc(C6=NCCN6)cc5[nH]4)cc3)[nH]c2cc1C1=NCCN1 | Stable | 0.63 | 0.25 | 10.1 | 4 | 2 | 32.5 | Activity (Candida albicans [3]): Active; Activity (Candida albicans [4]): Active |
| O=C(O)C(F)(F)F.c1cc2cc(-c3ccc(-c4cc5ccc(C6=NCCCN6)cc5[nH]4)cc3)[nH]c2cc1C1=NCCCN1 | Stable | 0.1 | 0.06 | 0.25 | 0.13 | 0.08 | 4 | Activity (Candida albicans [5]): 3 log10CFU/ml; Activity (Candida albicans [6]): >3 log10CFU/ml; Ratio IC50 (Candida albicans [7]): 30; IC50 (Candida albicans [8]): ≥ 2 µg/mL; IC50 (Candida albicans [9]): 0.59 µg/mL; Activity (Candida albicans [10]): Dose-dependent effect; Ratio IC50 (Candida albicans [11]): 59; IC50 (Candida albicans [12]): 0.01 µg/mL; IC50 (Candida albicans [13]): 0.59 µg/mL; IC50 (Candida albicans [14]): 0.32 µg/mL |
| N=C(NCCO)c1ccc2cc(-c3ccc(-c4cc5ccc(C(=N)NCCO)cc5[nH]4)cc3)[nH]c2c1.O=C(O)C(F)(F)F | Stable | 0.25 | 0.13 | 0.25 | 1.59 | 1.97 | 14 | – |
| Brc1c(-c2ccc(-c3[nH]c4cc(C5=NCCCN5)ccc4c3Br)cc2)[nH]c2cc(C3=NCCCN3)ccc12.O=C(O)C(F)(F)F | Stable | 0.5 | 0.5 | 0.63 | 0.5 | 0.78 | 0.5 | – |
| CC(C)NC(=N)c1ccc2cc(-c3ccc(-c4cc5ccc(C(=N)NC(C)C)cc5[nH]4)cc3)[nH]c2c1.O=C(O)C(F)(F)F | Stable | 0.25 | 0.2 | 0.5 | 0.4 | 1.56 | 3.5 | – |
